What was measured:
Conditions in all cases: in vivo
[1] = Biodistribution in tumor of B16F0 tumor bearing C57BL/6J mouse at 0.37-0.74 MBq, iv after 24 hrs in presence of haloperidol; assay type: ADME, organism-based, B16-F0
Procedure, shortened: (§1)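 B16F0 tumor-bearing C57BL/6J mice, groups of n = 5, given haloperidol 1 mg/kg i.v. 5 min before the i.v. [¹²³I]tracer (0.37-0.74 MBq). Killed at 1 or 24 h. Tissues γ-counted as for biodistribution and compared with untreated controls by one-way ANOVA, significance p < 0.01.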

Liver [2] = test: Biodistribution in liver of B16F0 tumor bearing C57BL/6J mouse at 0.37-0.74 MBq, iv after 1 hr in presence of haloperidol; assay type: ADME, organism-based
Procedure, shortened: (§2)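 Haloperidol blocking in B16F0-bearing C57BL/6J mice: 1 mg/kg haloperidol was given iv 5 min before the iv [¹²³I]benzamide (0.37-0.74 MBq). Groups of n = 5 were killed at 1 or 24 h. Tissues were weighed and γ-counted as in the biodistribution study and compared with untreated controls by one-way ANOVA, with p < 0.01 taken as significant.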

[3] = Biodistribution in eye of B16F0 tumor bearing C57BL/6J mouse at 0.37-0.74 MBq, iv after 1 hr in presence of haloperidol; assay type: ADME, organism-based; procedure, shortened: as §2
Liver [4] = test: Biodistribution in liver of B16F0 tumor bearing C57BL/6J mouse at 0.37-0.74 MBq, iv after 6 hrs; assay type: ADME, organism-based
Procedure, shortened: (§3)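 Female C57BL/6J mice (15-18 g) were given B16F0 cells subcutaneously in the left flank (0.1 mL of 3 × 10⁶ viable cells/mL in Ca²⁺/Mg²⁺-free PBS) at 6-7 weeks and used after ten days. [¹²³I]benzamide (0.37-0.74 MBq, 100 µL, saline) was injected via the tail vein. Groups of n = 5 were killed by CO₂ and cervical dislocation. Organs were weighed and γ-counted, and the carcass was counted too.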

Lung [5] = test: Biodistribution in lung of B16F0 tumor bearing C57BL/6J mouse at 0.37-0.74 MBq, iv after 24 hrs in presence of haloperidol; assay type: ADME, organism-based; procedure, shortened: as §2
Kidney [6] = test: Biodistribution in kidney of B16F0 tumor bearing C57BL/6J mouse at 0.37-0.74 MBq, iv after 1 hr in presence of haloperidol; assay type: ADME, organism-based; procedure, shortened: as §2
Liver [7] = test: Biodistribution in liver of B16F0 tumor bearing C57BL/6J mouse at 0.37-0.74 MBq, iv after 24 hrs in presence of haloperidol; assay type: ADME, organism-based; procedure, shortened: as §2
Blood [8] = test: Biodistribution in blood of B16F0 tumor bearing C57BL/6J mouse at 0.37-0.74 MBq, iv after 1 hr; assay type: ADME, organism-based; procedure, shortened: as §3
Lung [9] = test: Biodistribution in lung of B16F0 tumor bearing C57BL/6J mouse at 0.37-0.74 MBq, iv after 1 hr; assay type: ADME, organism-based; procedure, shortened: as §3
[10] = Biodistribution in tumor of B16F0 tumor bearing C57BL/6J mouse at 0.37-0.74 MBq, iv after 1 hr in presence of haloperidol; assay type: ADME, organism-based, B16-F0; procedure, shortened: as §1
Brain [11] = test: Biodistribution in brain of B16F0 tumor bearing C57BL/6J mouse at 0.37-0.74 MBq, iv after 1 hr in presence of haloperidol; assay type: ADME, organism-based
[12] = Biodistribution in eye of B16F0 tumor bearing C57BL/6J mouse at 0.37-0.74 MBq, iv after 24 hrs in presence of haloperidol; assay type: ADME, organism-based; procedure, shortened: as §2
Heart [13] = test: Biodistribution in heart of B16F0 tumor bearing C57BL/6J mouse at 0.37-0.74 MBq, iv after 24 hrs; assay type: ADME, organism-based; procedure, shortened: as §3
Blood [14] = test: Biodistribution in blood of B16F0 tumor bearing C57BL/6J mouse at 0.37-0.74 MBq, iv after 24 hrs; assay type: ADME, organism-based; procedure, shortened: as §3
Brain [15] = test: Biodistribution in brain of B16F0 tumor bearing C57BL/6J mouse at 0.37-0.74 MBq, iv after 1 hr; assay type: ADME, organism-based; procedure, shortened: as §3
Kidney [16] = test: Biodistribution in kidney of B16F0 tumor bearing C57BL/6J mouse at 0.37-0.74 MBq, iv after 24 hrs in presence of haloperidol; assay type: ADME, organism-based; procedure, shortened: as §2
Kidney [17] = test: Biodistribution in kidney of B16F0 tumor bearing C57BL/6J mouse at 0.37-0.74 MBq, iv after 6 hrs; assay type: ADME, organism-based; procedure, shortened: as §3
[18] = Biodistribution in melanoma of B16F0 tumor bearing C57BL/6J mouse at 0.37-0.74 MBq, iv after 24 hrs; assay type: ADME, organism-based, B16-F0; procedure, shortened: as §3
Lung [19] = test: Biodistribution in lung of B16F0 tumor bearing C57BL/6J mouse at 0.37-0.74 MBq, iv after 24 hrs; assay type: ADME, organism-based; procedure, shortened: as §3
Heart [20] = test: Biodistribution in heart of B16F0 tumor bearing C57BL/6J mouse at 0.37-0.74 MBq, iv after 6 hrs; assay type: ADME, organism-based; procedure, shortened: as §3
Blood [21] = test: Biodistribution in blood of B16F0 tumor bearing C57BL/6J mouse at 0.37-0.74 MBq, iv after 6 hrs; assay type: ADME, organism-based; procedure, shortened: as §3
Lung [22] = test: Biodistribution in lung of B16F0 tumor bearing C57BL/6J mouse at 0.37-0.74 MBq, iv after 6 hrs; assay type: ADME, organism-based; procedure, shortened: as §3
Liver [23] = test: Biodistribution in liver of B16F0 tumor bearing C57BL/6J mouse at 0.37-0.74 MBq, iv after 1 hr; assay type: ADME, organism-based; procedure, shortened: as §3
Kidney [24] = test: Biodistribution in kidney of B16F0 tumor bearing C57BL/6J mouse at 0.37-0.74 MBq, iv after 1 hr; assay type: ADME, organism-based; procedure, shortened: as §3
Blood [25] = test: Biodistribution in blood of B16F0 tumor bearing C57BL/6J mouse at 0.37-0.74 MBq, iv after 1 hr in presence of haloperidol; assay type: ADME, organism-based
Brain [26] = test: Biodistribution in brain of B16F0 tumor bearing C57BL/6J mouse at 0.37-0.74 MBq, iv after 24 hrs in presence of haloperidol; assay type: ADME, organism-based
[27] = Biodistribution in melanoma of B16F0 tumor bearing C57BL/6J mouse at 0.37-0.74 MBq, iv after 6 hrs; assay type: ADME, organism-based, B16-F0
Procedure, shortened: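 Female C57BL/6J mice (15-18 g) carrying s.c. B16F0 flank tumors (0.1 mL of 3 × 10⁶ viable cells per mL in Ca²⁺/Mg²⁺-free PBS, inoculated at 6-7 weeks, used 10 days later). [¹²³I]tracer 0.37-0.74 MBq in saline, 100 µL, tail-vein i.v. Groups of n = 5 killed at 1-72 h. Organs weighed and γ-counted, carcass activity also counted, values as %ID/g.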

Brain [28] = test: Biodistribution in brain of B16F0 tumor bearing C57BL/6J mouse at 0.37-0.74 MBq, iv after 24 hrs; assay type: ADME, organism-based; procedure, shortened: as §3
[29] = Biodistribution in melanoma of B16F0 tumor bearing C57BL/6J mouse at 0.37-0.74 MBq, iv after 1 hr; assay type: ADME, organism-based, B16-F0; procedure, shortened: as §3
Kidney [30] = test: Biodistribution in kidney of B16F0 tumor bearing C57BL/6J mouse at 0.37-0.74 MBq, iv after 24 hrs; assay type: ADME, organism-based; procedure, shortened: as §3
Brain [31] = test: Biodistribution in brain of B16F0 tumor bearing C57BL/6J mouse at 0.37-0.74 MBq, iv after 6 hrs; assay type: ADME, organism-based; procedure, shortened: as §3
Heart [32] = test: Biodistribution in heart of B16F0 tumor bearing C57BL/6J mouse at 0.37-0.74 MBq, iv after 1 hr; assay type: ADME, organism-based; procedure, shortened: as §3
Blood [33] = test: Biodistribution in blood of B16F0 tumor bearing C57BL/6J mouse at 0.37-0.74 MBq, iv after 24 hrs in presence of haloperidol; assay type: ADME, organism-based
Liver [34] = test: Biodistribution in liver of B16F0 tumor bearing C57BL/6J mouse at 0.37-0.74 MBq, iv after 24 hrs; assay type: ADME, organism-based; procedure, shortened: as §3
Lung [35] = test: Biodistribution in lung of B16F0 tumor bearing C57BL/6J mouse at 0.37-0.74 MBq, iv after 1 hr in presence of haloperidol; assay type: ADME, organism-based; procedure, shortened: as §2

Question: Which results are given for O=C(NC1CCN(CCF)CC1)c1ccc(I)cc1?
Answer: Drug uptake [1]: 3.3 % ID/g; Drug uptake (Liver [2]): 10.1 % ID/g; Drug uptake [3]: 34.8 % ID/g; Drug uptake (Liver [4]): 3.8 % ID/g; Drug uptake (Lung [5]): 0.14 % ID/g; Drug uptake (Kidney [6]): 7.3 % ID/g; Drug uptake (Liver [7]): 0.12 % ID/g; Drug uptake (Blood [8]): 1 % ID/g; Drug uptake (Lung [9]): 10.8 % ID/g; Drug uptake [10]: 10.5 % ID/g; Drug uptake (Brain [11]): 1.61 % ID/g; Drug uptake [12]: 24.6 % ID/g; Drug uptake (Heart [13]): 0.09 % ID/g; Drug uptake (Blood [14]): 0.04 % ID/g; Drug uptake (Brain [15]): 3.1 % ID/g; Drug uptake (Kidney [16]): 0.1 % ID/g; Drug uptake (Kidney [17]): 3.4 % ID/g; Drug uptake [18]: 5.5 % ID/g; Drug uptake (Lung [19]): 0.33 % ID/g; Drug uptake (Heart [20]): 0.93 % ID/g; Drug uptake (Blood [21]): 0.34 % ID/g; Drug uptake (Lung [22]): 6.4 % ID/g; Drug uptake (Liver [23]): 19.2 % ID/g; Drug uptake (Kidney [24]): 8.7 % ID/g; Drug uptake (Blood [25]): 1.46 % ID/g; Drug uptake (Brain [26]): 0.06 % ID/g; Drug uptake [27]: 12.5 % ID/g; Drug uptake (Brain [28]): 0.09 % ID/g; Drug uptake [29]: 10.9 % ID/g; Drug uptake (Kidney [30]): 0.22 % ID/g; Drug uptake (Brain [31]): 0.48 % ID/g; Drug uptake (Heart [32]): 3 % ID/g; Drug uptake (Blood [33]): 0.03 % ID/g; Drug uptake (Liver [34]): 0.29 % ID/g; Drug uptake (Lung [35]): 9.7 % ID/g
